This is an account of results in ChEMBL document CHEMBL3872202, “Synthesis and biofilm formation reduction of pyrazole-4-carboxamide derivatives in some Staphylococcus aureus strains” (Eur J Med Chem, 2016).

The IC50 is the concentration that gives 50% inhibition. A higher IC50 goes with lower potency.

The structures appear in SMILES notation.

For series [1], the system named is Staphylococcus aureus. Put plainly: Antibiofilm activity against Staphylococcus aureus ATCC 29213 after 24 hrs by crystal-violet stain based assay. In kind it is functional. The following applies: ATCC 29213, 24 h. Put shortly:
(§1)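 Biofilm prevention: diluted bacterial suspension (OD about 0.040 at 570 nm) with sub-MIC concentrations from 300 to 0.3 added at time zero, 37 °C for 24 h in 24-well polystyrene plates. Wells washed three times with PBS, stained with 0.1% crystal violet for 30 min, and the stain redissolved in ethanol. OD read at 600 nm. Percent inhibition taken against untreated control wells. Triplicate, repeated at least twice.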

Series [2] concerns Staphylococcus aureus. Put plainly: Inhibition of Staphylococcus aureus ATCC 25923 planktonic growth at 250 uM after 24 hrs by microbroth dilution method. For orientation: Broth dilution looks for growth in wells or tubes with falling amounts of substance.
The subject of series [3] is Staphylococcus aureus. Put plainly: Inhibition of Staphylococcus aureus ATCC 29213 planktonic growth at 250 uM after 24 hrs by microbroth dilution method.
For series [4], the system named is Staphylococcus aureus. Put plainly: Antibiofilm activity against Staphylococcus aureus ATCC 25923 after 24 hrs by crystal-violet stain based assay. In kind it is functional. The following applies: ATCC 25923, 24 h. An outline of the steps: as §1
Series [5] concerns Staphylococcus aureus. Put plainly: Inhibition of Staphylococcus aureus ATCC 6538 planktonic growth at 250 uM after 24 hrs by microbroth dilution method.
The subject of series [6] is Staphylococcus aureus. Put plainly: Antibiofilm activity against Staphylococcus aureus ATCC 6538 after 24 hrs by crystal-violet stain based assay. The settings on record: ATCC 6538, 24 h. Type of series: functional. An outline of the steps:
as §1

Series [7] relates to Staphylococcus aureus. Put plainly: Antibiofilm activity against Staphylococcus aureus ATCC 6538 after 24 hrs by safranin staining based assay. In kind it is functional. The following applies: ATCC 6538, 24 h.
Series [8] has as its system Staphylococcus aureus. Put plainly: Antibiofilm activity against Staphylococcus aureus ATCC 29213 after 24 hrs by safranin staining based assay. Type of series: functional. The settings on record: ATCC 29213, 24 h.
In series [9] the test system is Staphylococcus aureus. Put plainly: Antibiofilm activity against Staphylococcus aureus ATCC 25923 after 24 hrs by safranin staining based assay. The settings on record: ATCC 25923, 24 h. In kind it is functional.
Series [10] can be described thus: Toxicity in Galleria mellonella assessed as effect on larval weight at 1 mg/kg administered as single dose measured every 24 hrs for 72 hrs. The settings on record: in vivo. Type of series: organism-based. An outline of the steps:
(§2)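 Uninfected larvae given a single 1 mg/kg injection in PBS with 3% DMSO, alongside untreated and vehicle-only groups, three replicates of four larvae each. Larvae kept in starvation and monitored for weight loss and time to pupation/chrysalis formation as sub-lethal endpoints. Groups compared statistically.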

Series [11] is described as follows: Toxicity in Galleria mellonella assessed as effect on time to pupation at 1 mg/kg administered as single dose measured every 24 hrs for 72 hrs. The settings on record: in vivo. Type of series: organism-based. An outline of the steps:
as §2

Series [12] can be described thus: Toxicity in Galleria mellonella assessed as effect on larval survival at 1 mg/kg administered as single dose measured every 24 hrs for 72 hrs. Type of series: organism-based. The following applies: in vivo. An outline of the steps:
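Larvae held at 37 °C and given a single 1 mg/kg injection in PBS with 3% DMSO. Controls were untreated larvae and vehicle-injected larvae. Three replicates of four larvae per group. Survival checked at 24, 48 and 72 h after injection. Results given as mean with SD and compared by post hoc Tukey test (P < 0.05).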

Series [13] concerns Staphylococcus aureus. Put plainly: Antivirulence activity against Staphylococcus aureus ATCC 29213 infected in Galleria mellonella larvae assessed as increase in larvae survival at 1 mg/kg administered as single dose pretreated for 1 hr followed by bacterial infection measured every 24 hrs for 72 hrs relative to control. In kind it is functional. An outline of the steps: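 Galleria mellonella larvae given a single 1 mg/kg injection in PBS with 3% DMSO 1 h before inoculation with live S. aureus ATCC 29213, injected into alternate prolegs. Controls: untouched larvae, uninfected vehicle-injected larvae, uninfected compound-treated larvae, and vehicle-pretreated infected larvae. Larvae held at 37 °C, survival checked at 24, 48 and 72 h. Three replicates of four larvae per group, Tukey post hoc test.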

As for `CCOC(=O)c1cnn(-c2ccc(S(N)(=O)=O)cc2)c1N`, the IC50 in the series with Staphylococcus aureus [1] is 28 µM; in the series with Staphylococcus aureus [4], 77 µM; with Staphylococcus aureus [6], 142 µM. The “growth inhibition (GI)” value with Staphylococcus aureus [2], in the series on Staphylococcus aureus [3] and with Staphylococcus aureus [5] was “Non-Toxic” throughout.

Consider `Cc1c(C(=O)Nc2ccccc2)cnn1-c1cccc([N+](=O)[O-])c1`, for which the IC50 in the series with Staphylococcus aureus [1] turned out to be 46 µM; with Staphylococcus aureus [4] it was 64 µM; in the series with Staphylococcus aureus [6] it was 90 µM. Also, the “growth inhibition (GI)” value in the series on Staphylococcus aureus [2], with Staphylococcus aureus [3] and with Staphylococcus aureus [5] was “Non-Toxic” throughout.

`CCOC(=O)c1cnn(-c2ccccc2)c1N`: the IC50 came to 34 µM with Staphylococcus aureus [1], 222 µM in the series with Staphylococcus aureus [4] and 95 µM in the series on Staphylococcus aureus [6]. The “growth inhibition (GI)” value with Staphylococcus aureus [2], with Staphylococcus aureus [3] and in the series with Staphylococcus aureus [5] was “Non-Toxic” each time.

As to `Cc1c(C(=O)Nc2ccccc2)cnn1-c1cc(Cl)ccc1Cl`, the concentration for half-maximal inhibition (IC50) in the series with Staphylococcus aureus [1] stood at 52 µM; in the series with Staphylococcus aureus [4], 92 µM. Besides, the “growth inhibition (GI)” value in the series with Staphylococcus aureus [2], in the series with Staphylococcus aureus [3] and with Staphylococcus aureus [5] was “Non-Toxic” each time.

As to `Cc1c(C(=O)Nc2ccccc2)cnn1-c1ccc(Cl)cc1`, the IC50 with Staphylococcus aureus [1] is 38 µM; with Staphylococcus aureus [4], 552 µM; with Staphylococcus aureus [6], 30 µM. For the same molecule, the “growth inhibition (GI)” value with Staphylococcus aureus [2], with Staphylococcus aureus [3] and with Staphylococcus aureus [5] was “Non-Toxic” in each case.

With `Cc1c(C(=O)Nc2ccccc2)cnn1-c1ccc([N+](=O)[O-])cc1`, the half-maximal inhibitory concentration (IC50) was found to be 127 µM in the series on Staphylococcus aureus [1], 434 µM in the series on Staphylococcus aureus [4] and 55 µM in the series on Staphylococcus aureus [6]. The “growth inhibition (GI)” value in the series on Staphylococcus aureus [2], in the series with Staphylococcus aureus [3] and with Staphylococcus aureus [5] was “Non-Toxic” in each case.

Take `CCOC(=O)c1c(C)n[nH]c1N`: the figures for the IC50 in the series on Staphylococcus aureus [1], with Staphylococcus aureus [4] and in the series with Staphylococcus aureus [6] were 62 µM, 378 µM and 82 µM, respectively. Further, the “growth inhibition (GI)” value in the series on Staphylococcus aureus [2], in the series with Staphylococcus aureus [3] and in the series on Staphylococcus aureus [5] was “Non-Toxic” each time.

For the molecule `Cc1c(C(=O)Nc2ccccc2)cnn1-c1ccccc1`, the IC50 came to 309 µM in the series on Staphylococcus aureus [1], 112 µM with Staphylococcus aureus [4] and 77 µM in the series with Staphylococcus aureus [6]. Also, the “growth inhibition (GI)” value in the series on Staphylococcus aureus [2], in the series with Staphylococcus aureus [3] and in the series on Staphylococcus aureus [5] was “Non-Toxic” throughout.

Take `CCn1nc(C)cc1C(=O)/C(=N\Nc1cccc(Cl)c1)C(=O)O`: the values for the IC50 with Staphylococcus aureus [7], with Staphylococcus aureus [8] and in the series on Staphylococcus aureus [9] were 11 µM, 16 µM and 20 µM, respectively.

Regarding `Cc1cc(C(=O)Nc2ccccc2)nn1-c1ccccc1`, the IC50 is 54 µM in the series with Staphylococcus aureus [1], 76 µM with Staphylococcus aureus [4] and 64 µM in the series with Staphylococcus aureus [6]. For the same molecule, the “growth inhibition (GI)” value with Staphylococcus aureus [2], in the series on Staphylococcus aureus [3] and with Staphylococcus aureus [5] was “Non-Toxic” each time.

As for `CCOC(=O)/C(=N/Nc1cccc(C)c1)C(=O)c1cc(C)nn1CC`, the 50% inhibitory concentration (IC50) is 43 µM in the series with Staphylococcus aureus [7], 1.7 µM in the series on Staphylococcus aureus [8] and 10 µM in the series on Staphylococcus aureus [9].

Consider `Cc1cc(C(=O)Nc2ccccc2)n(-c2ccccc2)n1`, for which the half-inhibitory concentration (IC50) with Staphylococcus aureus [1] came to 123 µM; in the series with Staphylococcus aureus [4] it was 74 µM; in the series with Staphylococcus aureus [6] it was 54 µM. Besides, the “growth inhibition (GI)” value in the series with Staphylococcus aureus [2], with Staphylococcus aureus [3] and in the series with Staphylococcus aureus [5] was “Non-Toxic” throughout.

On to `CCOC(=O)c1cn[nH]c1N`, for which the figures for the IC50 with Staphylococcus aureus [1], with Staphylococcus aureus [4] and in the series on Staphylococcus aureus [6] were 83 µM, 213 µM and 85 µM, respectively. The “growth inhibition (GI)” value in the series with Staphylococcus aureus [2], in the series on Staphylococcus aureus [3] and in the series with Staphylococcus aureus [5] was “Non-Toxic” each time.

In the case of `Cc1c(C(=O)Nc2ccccc2)cnn1-c1ccc(C(F)(F)F)cc1`, the concentration for half-maximal inhibition (IC50) in the series on Staphylococcus aureus [1] was 46 µM; with Staphylococcus aureus [4], 64 µM. In addition, the “growth inhibition (GI)” value with Staphylococcus aureus [2], in the series on Staphylococcus aureus [3] and with Staphylococcus aureus [5] was “Non-Toxic” each time.

Regarding `CCOC(=O)c1cnn(-c2ccccn2)c1N`, the figures for the 50% inhibitory concentration (IC50) with Staphylococcus aureus [1], with Staphylococcus aureus [4] and in the series with Staphylococcus aureus [6] were 31 µM, 102 µM and 91 µM, respectively. Moreover, the “growth inhibition (GI)” value in the series with Staphylococcus aureus [2], in the series with Staphylococcus aureus [3] and in the series on Staphylococcus aureus [5] was “Non-Toxic” throughout.

As for `CCOC(=O)c1cnn(C)c1N`, the half-inhibitory concentration (IC50) in the series with Staphylococcus aureus [1] was 152 µM; in the series on Staphylococcus aureus [4] it was 159 µM. Also, the “growth inhibition (GI)” value in the series with Staphylococcus aureus [2], in the series with Staphylococcus aureus [3] and in the series with Staphylococcus aureus [5] was “Non-Toxic” in each case.

Regarding `CC(=O)/C(=C\NNc1cc(Cl)ccc1Cl)C(=O)Nc1ccccc1`, the IC50 in the series on Staphylococcus aureus [1] came out at 2.5 µM; with Staphylococcus aureus [4], 2.3 µM; with Staphylococcus aureus [6] it was 32 µM. Moreover, the Activity result in series [10], in [11] and in [12] was “Non-Toxic” throughout. For the same molecule, the “growth inhibition (GI)” value in the series on Staphylococcus aureus [2], with Staphylococcus aureus [3] and in the series with Staphylococcus aureus [5] was “Non-Toxic” in each case. Also, in the series on Staphylococcus aureus [13], the “fold change (FC)” value stood at 1.6.

Regarding `CCOC(=O)/C(=N/Nc1ccccc1F)C(=O)c1cc(C)nn1CC`, the half-maximal inhibitory concentration (IC50) in the series with Staphylococcus aureus [7] was 0.9 µM; in the series with Staphylococcus aureus [8], 13 µM; in the series with Staphylococcus aureus [9], 42 µM.

Regarding `Cc1c(C(=O)Nc2ccccc2)cnn1-c1cc(F)ccc1F`, the IC50 with Staphylococcus aureus [1] was determined as 89 µM; with Staphylococcus aureus [4], 61 µM; with Staphylococcus aureus [6], 81 µM. Besides, the “growth inhibition (GI)” value in the series with Staphylococcus aureus [2], with Staphylococcus aureus [3] and in the series with Staphylococcus aureus [5] was “Non-Toxic” in each case.

With `Cc1c(C(=O)Nc2ccccc2)cnn1-c1cccc(Cl)c1`, the IC50 in the series on Staphylococcus aureus [1] was determined as 169 µM; with Staphylococcus aureus [4], 161 µM; in the series on Staphylococcus aureus [6] it was 103 µM. The “growth inhibition (GI)” value with Staphylococcus aureus [2], in the series with Staphylococcus aureus [3] and in the series on Staphylococcus aureus [5] was “Non-Toxic” in each case.
